The results in this text go back to ChEMBL document CHEMBL1667804, “Design and synthesis of caffeoyl-anilides as portmanteau inhibitors of HIV-1 integrase and CCR5” (Bioorg Med Chem, 2011).

In data set [1] the target is Human immunodeficiency virus type 1 reverse transcriptase (Human immunodeficiency virus 1) (UniProt Q72547). Nature of the data set: Inhibition of HIV1 reverse transcriptase.
For data set [2], the system named is Human immunodeficiency virus 1. Nature of the data set: Antiviral activity against HIV1 NL4.3 infected in human CEM-GFP T cells assessed as inhibition of p24 antigen production at highest non cytotoxic concentration after 7 days by ELISA. The class given is functional, CCRF-CEM. The method, boiled down:
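HIV-1 NL4.3 infection of CEM-GFP cells at MOI 0.05, with compound at the highest noncytotoxic concentration (95% viability in MTT) for 7 days. p24 in day-7 supernatant measured by capture ELISA. Reported as % decrease versus untreated infected cells. Preliminary screen by GFP microfluorometry.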
In general terms: An ELISA detects its analyte on a solid surface through an enzyme-linked reagent.

The nature of data set [3]: Cytotoxicity against human CEM-GFP cells assessed as highest non cytotoxic concentration after 48 hrs by MTT assay. In kind it is cell-based, CCRF-CEM. Particulars: read-out: MNCC. The method, boiled down: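 Viability by MTT in CEM-GFP cells after 48 h, absorbance at 540 nm. Viability first measured at three concentrations, then further dilutions made to find the concentration giving 95% viability.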
A general note: Tetrazolium dyes change colour on reduction, which living cells bring about.

Data set [4] can be described thus: Cytotoxicity against human CEM-GFP cells after 48 hrs by MTT assay. In kind it is cell-based, CCRF-CEM. In short, it runs like this:
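MTT assay in CEM-GFP cells (2 × 10^4/well), 48 h exposure over a range of concentrations, with untreated and vehicle controls. Formazan dissolved and read at 540 nm. CC50 is the concentration giving 50% cytotoxicity in uninfected cells (n = 3).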

Data set [5] concerns Human immunodeficiency virus 1. The data set can be described thus: Antiviral activity against R5 tropic HIV1 IndieC infected in human TZM-bl cells expressing CD4, CCR5 and CXCR4 assessed as inhibition of virus entry at highest non cytotoxic concentration after 48 hrs by luciferase assay. In kind it is functional. In short, it runs like this:
(§1)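 TZM-bl cells (10^4/well) seeded and left overnight at 37 °C. Compound added in DMEM/10% FBS for 1 h, then cells washed and infected for 4 h with IndieC (R5) or IIIB (X4).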

Data set [6] deals with Human immunodeficiency virus type 1 integrase (Human immunodeficiency virus 1, UniProt Q7ZJM1). Nature of the data set: Inhibition of full-length recombinant HIV1 integrase. The method, boiled down:
(§2)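 Kit ELISA-type strand-transfer assay. Biotin end-labelled double-stranded HIV-1 LTR U5 donor oligo bound on streptavidin plates, then full-length recombinant HIV-1 integrase loaded. Compound added, followed by a 3′-end-modified double-stranded target oligo. Screened at 20 µg/mL, IC50 determined in µg/mL and converted to molar. Sodium azide positive control.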

For data set [7], the system named is Human immunodeficiency virus 1. Nature of the data set: Antiviral activity against HIV1 NL4.3 infected in human CEM-GFP T cells assessed as inhibition of p24 antigen production after 7 days by ELISA. In kind it is functional, organism-based. Particulars: Human immunodeficiency virus 1, NL4.3, CCRF-CEM, 168 h. In short, it runs like this: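 CEM-GFP cells infected with HIV-1 NL4.3 at MOI 0.05, then cultured with compound for up to 7 days after infection. Day-7 supernatant p24 measured by antigen-capture ELISA. EC50 is the concentration giving 50% inhibition of virus production against untreated infected cells (n = 3). AZT positive control.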

Data set [8] addresses Human immunodeficiency virus type 1 integrase (Human immunodeficiency virus 1) (UniProt Q7ZJM1). Nature of the data set: Inhibition of full-length recombinant HIV1 integrase at 20 ug/ml. In short, it runs like this:
as §2

A short description of data set [9]: Therapeutic index, ratio of CC50 for human CEM-GFP cells to EC50 for HIV1 NL4.3. The class given is cell-based. Particulars: read-out: Ratio CC50/EC50.
Data set [10] concerns Human immunodeficiency virus 1. Nature of the data set: Antiviral activity against X4 tropic HIV1 3B infected in human TZM-bl cells expressing CD4, CCR5 and CXCR4 assessed as inhibition of virus entry at highest non cytotoxic concentration after 48 hrs by luciferase assay. The class given is functional. In short, it runs like this:
as §1

Data set [11] has as its target Human immunodeficiency virus type 1 integrase (Human immunodeficiency virus 1) (UniProt Q7ZJM1). Particulars: 5 ug/ml.

Activity calls are given as the source filed them. No cut-off for these calls is given here.

Chain of Human immunodeficiency virus type 1 integrase (Q7ZJM1 whole entry): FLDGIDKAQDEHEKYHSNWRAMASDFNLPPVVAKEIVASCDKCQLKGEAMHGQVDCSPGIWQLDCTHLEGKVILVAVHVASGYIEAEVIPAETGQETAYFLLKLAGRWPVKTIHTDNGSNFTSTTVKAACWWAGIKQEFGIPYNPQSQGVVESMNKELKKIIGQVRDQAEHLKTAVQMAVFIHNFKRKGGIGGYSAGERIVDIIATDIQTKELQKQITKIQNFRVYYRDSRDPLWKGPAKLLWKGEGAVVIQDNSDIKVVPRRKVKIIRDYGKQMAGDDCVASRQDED
Chain of Human immunodeficiency virus type 1 integrase (Human immunodeficiency virus 1) (Q7ZJM1 as listed by the source): as the sequence (Q7ZJM1 whole entry) above

Turning to `Nc1ccc(C(=O)/C=C/c2ccc(O)c(O)c2)cc1`, in [1], the outcome was inactive. In data set [2], the “inhibition (INH)” value came to 0%. Also, the MNTC at 48 h in data set [3] amounted to 3900 nM.

One may read the CC50 as the concentration that lowers cell viability or growth by half. A low value points to greater toxicity to the cells. One may read the IC50 as the concentration that gives 50% inhibition. In general, EC50 refers to the concentration that produces a half-maximal response. As a reminder, the inhibition is the percentage by which the read-out fell short of the control. In data set [4], `O=C(/C=C/c1ccc(O)c(O)c1)c1ccc(NC(=O)c2ccccc2)cc1` came in with a CC50 at 48 h of 20.3 µM. Further, the outcome in data set [1] was inactive. Besides, the “inhibition (INH)” value is 58.6% in data set [5], 73% in [2] and 27.8% in [10]. The half-inhibitory concentration (IC50) in data set [6] worked out at 50.2 µM. Further, the concentration giving a half-maximal response (EC50) in data set [7] turned out to be 1.6 µM. In addition, the inhibition in data set [8] was 56%. In addition, the selectivity ratio in [9] came to 13. Further, in [3], the MNTC at 48 h is 2800 nM.

`O=C(/C=C/c1ccc(O)c(O)c1)c1ccc(NC(=O)C23C[C@H]4C[C@@H](C2)C[C@@H](C3)C4)cc1` returned a 50% cytotoxic concentration (CC50) at 48 h in [4] of 13.5 µM. The result in [1] was inactive. The figures for the “inhibition (INH)” value in [5], in data set [2] and in data set [10] were 59.6%, 86.1% and 0%, respectively. Besides, the concentration for half-maximal inhibition (IC50) in [6] was determined as 36.8 µM. The EC50 in [7] was determined as 4.2 µM. The inhibition in data set [8] was 67.7%. Further, the selectivity ratio in data set [9] is 3.2. Also, the MNTC at 48 h in data set [3] was determined as 6000 nM.

With `[N-]=[N+]=[N-]` [SODIUM AZIDE], the outcome in [1] was inactive. The half-maximal inhibitory concentration (IC50) in data set [6] stood at 1.2 µM. In addition, in data set [11], the inhibition stood at 98.8%.

For the molecule `CC(C)CC(=O)Nc1ccc(C(=O)/C=C/c2ccc(O)c(O)c2)cc1`, in [1], the outcome was inactive. Moreover, in data set [2], the “inhibition (INH)” value is listed as 0%. For the same molecule, the MNTC at 48 h in [3] stood at 1400 nM.

The molecule `COc1ccc(C(=O)Nc2ccc(C(=O)/C=C/c3ccc(O)c(O)c3)cc2)cc1` gave a CC50 at 48 h in [4] of 32.3 µM. The result in [1] was inactive. For the same molecule, the “inhibition (INH)” value is reported as 55.8% in data set [5], 92.4% in data set [2] and 0% in data set [10]. For the same molecule, the half-inhibitory concentration (IC50) in data set [6] was 25.2 µM. Moreover, the half-maximal effective concentration (EC50) in data set [7] came out at 1.9 µM. Moreover, the inhibition in [8] was determined as 66.8%. Moreover, the selectivity ratio in data set [9] was 17.4. Moreover, the MNTC at 48 h in data set [3] amounted to 6400 nM.

On to `O=C(/C=C/c1ccc(O)c(O)c1)c1ccc(NC(=O)c2ccc(C(F)(F)F)cc2F)cc1`, for which the result in [1] was inactive. Also, in data set [2], the “inhibition (INH)” value is 10.9%. Further, in data set [3], the MNTC at 48 h was determined as 2200 nM.

In data set [4], `Cc1cn([C@H]2C[C@H](N=[N+]=[N-])[C@@H](CO)O2)c(=O)[nH]c1=O` [ZIDOVUDINE] came in with a CC50 at 48 h of 24.1 µM. Moreover, in data set [1], the outcome was inactive. Besides, the “inhibition (INH)” value in data set [2] was found to be 89.8%. The EC50 in data set [7] was determined as 1.1 µM. The MNTC at 48 h in data set [3] was 5000 nM.

`O=C(/C=C/c1ccc(O)c(O)c1)c1ccc(NC(=O)c2ccc(F)c(F)c2)cc1`: the CC50 at 48 h in data set [4] is 15.7 µM. The result in [1] was inactive. Besides, the entries for the “inhibition (INH)” value in data set [5], in [2] and in [10] were 71.5%, 77.6% and 0%, respectively. Besides, the 50% inhibitory concentration (IC50) in [6] was determined as 28.5 µM. Further, in data set [7], the half-maximal effective concentration (EC50) stood at 1.6 µM. Moreover, the inhibition in data set [8] stood at 74%. The selectivity ratio in [9] amounted to 9.8. Also, the MNTC at 48 h in data set [3] came out at 2500 nM.

`O=C(/C=C/c1ccc(O)c(O)c1)c1ccc(NC(=O)c2ccc(F)cc2F)cc1`: in [1], the result was inactive. In addition, the “inhibition (INH)” value in [2] is 16%. Besides, the MNTC at 48 h in data set [3] amounted to 6300 nM.

Consider `O=C(Cc1cccs1)Nc1ccc(C(=O)/C=C/c2ccc(O)c(O)c2)cc1`, for which the 50% cytotoxic concentration (CC50) at 48 h in data set [4] was determined as 51.4 µM. Further, in data set [1], the result was inactive. Moreover, the “inhibition (INH)” value in data set [5] is listed as 52.9%; in data set [2], 71.6%; in data set [10], 0%. Further, in data set [6], the IC50 stood at 44.6 µM. Moreover, in data set [7], the concentration giving a half-maximal response (EC50) was 0.9 µM. For the same molecule, the inhibition in [8] came to 66.5%. Besides, the selectivity ratio in data set [9] stood at 59.1. Further, the MNTC at 48 h in data set [3] was determined as 2600 nM.

In the case of `CC(C)C(=O)Nc1ccc(C(=O)/C=C/c2ccc(O)c(O)c2)cc1`, the outcome in data set [1] was inactive. Further, in data set [2], the “inhibition (INH)” value turned out to be 0%. The MNTC at 48 h in [3] is 1500 nM.

As for `CC(=O)Nc1ccc(C(=O)/C=C/c2ccc(O)c(O)c2)cc1`, the result in [1] was inactive. For the same molecule, the “inhibition (INH)” value in data set [2] is 0%. Also, the MNTC at 48 h in data set [3] was determined as 1700 nM.

Turning to `O=C(/C=C/c1ccc(O)c(O)c1)c1ccc(NC(=O)c2ccco2)cc1`, the result in data set [1] was inactive. The “inhibition (INH)” value in data set [2] amounted to 24.2%. In data set [3], the MNTC at 48 h came to 2900 nM.

For the molecule `O=C(/C=C/c1ccc(O)c(O)c1)c1ccc(NC(=O)c2cccs2)cc1`, in data set [1], the result was inactive. For the same molecule, the “inhibition (INH)” value in data set [2] came to 0%. In [3], the MNTC at 48 h worked out at 2700 nM.

For `O=C(/C=C/c1ccc(O)c(O)c1)c1ccc(NC(=O)c2ccc3ccccc3c2)cc1`, the result in data set [1] was inactive. For the same molecule, in data set [2], the “inhibition (INH)” value worked out at 0%. The MNTC at 48 h in data set [3] stood at 2400 nM.
